Active and inactive are the calls of the source.
How the values were obtained:
[1] = system: Mus musculus; test: Antagonistic activity to show narcotic effect induced by subcutaneous administration of 21.08 umol/kg of morphine in mouse tail-flick test; assay type: functional
In short: (§1)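 Male Swiss-Webster mice. Tail-flick latency read at 10, 20, 30, 45 and 60 min. % antagonism = 100 − (% agonism with morphine)/0.80, taken at peak effect. AD50 with 95% CL by Litchfield–Wilcoxon from the log-dose plot.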

[2] = target: Delta-type opioid receptor (Rattus norvegicus, UniProt P33533); test: Binding affinity at Opioid receptor delta 1 in rat brain membrane was determined by using curve -fitting LIGAND([3H]DHM, [3H]DADL, [3H]DSLET, [3H]EKC); assay type: cell membranes
In short: (§2)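 Rat brain membranes in Tris pH 7.7, preincubated 1 h at 37 °C to strip endogenous opioids. 12 mg tissue per tube with tritiated ligand plus competitor, 1 h at 25 °C, then filtered. Nonspecific binding defined with 1.0 μM unlabeled form of the tracer. Each curve run twice at two tracer concentrations. Affinities from simultaneous LIGAND curve-fitting.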

[3] = system: Mus musculus; test: Effective dose to show narcotic analgesic activity was evaluated in mouse tail-flick test when administered subcutaneously; assay type: functional; settings: sc
In short: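 Male Swiss-Webster mice (21-28 g), pretested twice; heat lamp set for a 2-4 s baseline flick with a 6.5 s cut-off. Three doses, 10 mice/dose, given sc. Latency read at 10-60 min. % of maximum possible increase taken at peak effect. ED50 with 95% CL from a log-dose probit plot (Litchfield–Wilcoxon).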

[4] = target: Mu-type opioid receptor (Rattus norvegicus, UniProt P33535); test: Binding affinity at Opioid receptor mu 1 in rat brain membrane was determined by using curve-fitting ligands ([3H]DHM, [3H]DADL, [3H]DSLET, [3H]EKC); assay type: cell membranes; in short: as §2
[5] = target: Kappa-type opioid receptor (Cavia porcellus, UniProt P41144); test: Binding affinity at Opioid receptor kappa 1 in guinea pig brain membrane determined by using [3H]U-69593 as radioligand; assay type: cell membranes
In short: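 Guinea pig brain membranes prepared as for the rat assay (Tris pH 7.7, 1 h 37 °C preincubation). Displacement of [3H]U69,593 over 1 h at 25 °C, then filtered. Nonspecific binding with 1.0 μM unlabeled U69,593. Curves repeated twice at two tracer concentrations. Values by LIGAND analysis.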

[6] = system: Mus musculus; test: Antagonistic activity to show narcotic effect induced by subcutaneous administration of 21.08 umol/Kg of morphine in mouse tail-flick test; NA=No antagonism; assay type: functional, organism-based; in short: as §1

Delta-type opioid receptor, sequence (P33533 whole entry): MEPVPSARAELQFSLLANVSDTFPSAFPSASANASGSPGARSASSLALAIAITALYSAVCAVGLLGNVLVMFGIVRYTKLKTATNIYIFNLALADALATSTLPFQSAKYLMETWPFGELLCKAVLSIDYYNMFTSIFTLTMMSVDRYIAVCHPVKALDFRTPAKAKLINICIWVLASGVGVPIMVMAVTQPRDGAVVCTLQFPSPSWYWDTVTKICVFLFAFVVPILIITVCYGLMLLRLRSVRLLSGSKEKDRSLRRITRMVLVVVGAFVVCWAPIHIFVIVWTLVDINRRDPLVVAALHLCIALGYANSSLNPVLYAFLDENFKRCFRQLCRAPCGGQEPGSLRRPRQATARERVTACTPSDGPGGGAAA
Mu-type opioid receptor, sequence (P33535 whole entry): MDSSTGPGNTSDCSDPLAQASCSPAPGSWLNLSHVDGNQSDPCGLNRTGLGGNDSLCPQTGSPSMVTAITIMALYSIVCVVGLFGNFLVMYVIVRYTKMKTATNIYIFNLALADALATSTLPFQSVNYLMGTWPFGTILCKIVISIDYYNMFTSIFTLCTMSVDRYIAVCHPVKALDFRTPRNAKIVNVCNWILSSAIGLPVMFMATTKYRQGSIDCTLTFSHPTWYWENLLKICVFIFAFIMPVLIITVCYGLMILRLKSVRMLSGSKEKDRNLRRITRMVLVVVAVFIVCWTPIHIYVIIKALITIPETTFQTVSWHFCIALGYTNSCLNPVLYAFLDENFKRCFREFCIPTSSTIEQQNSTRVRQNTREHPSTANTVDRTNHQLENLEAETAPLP
Kappa-type opioid receptor, sequence (P41144 whole entry): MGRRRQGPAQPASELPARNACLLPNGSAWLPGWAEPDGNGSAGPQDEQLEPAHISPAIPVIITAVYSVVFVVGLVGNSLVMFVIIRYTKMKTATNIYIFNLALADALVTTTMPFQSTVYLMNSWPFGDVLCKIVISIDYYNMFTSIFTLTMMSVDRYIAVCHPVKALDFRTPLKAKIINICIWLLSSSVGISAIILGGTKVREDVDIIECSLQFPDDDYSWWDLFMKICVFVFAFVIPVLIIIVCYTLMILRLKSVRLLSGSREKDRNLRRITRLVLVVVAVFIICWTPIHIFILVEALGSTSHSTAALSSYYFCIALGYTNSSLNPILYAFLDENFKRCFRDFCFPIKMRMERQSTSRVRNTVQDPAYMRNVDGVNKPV

| SMILES | AD50 [1] | Kd [2] | ED50 [3] | Kd [4] | Kd [5] | AD50 [6] |
| --- | --- | --- | --- | --- | --- | --- |
| CCOC(=O)[C@]1(c2cccc(O)c2)CCCN(CCc2ccccc2)[C@H]1C | >198 µM/kg | 170 nM | > 198 µmol/kg | 380 nM | 2600 nM |  |
| C=CCN1CCC[C@](C(=O)OCC)(c2cccc(O)c2)[C@@H]1C | 112 µM/kg | 770 nM | > 118 µmol/kg | 310 nM | 830 nM |  |
| CCOC(=O)[C@]1(c2cccc(O)c2)CCCN(C)[C@H]1C | 14 µM/kg | 910 nM | > 510 µmol/kg | 178 nM | 1900 nM |  |
| C=CCN1CC[C@]23c4c5ccc(O)c4O[C@H]2[C@@H](O)C=C[C@H]3[C@H]1C5 [NALORPHINE] | 2 µM/kg |  | 828 µmol/kg |  |  |  |
| CCOC(=O)[C@]1(c2cccc(O)c2)CCCN(C)C1 | 24 µM/kg | 4000 nM | > 290 µmol/kg | 36 nM | 2200 nM |  |
| CCOC(=O)[C@]1(c2cccc(O)c2)CCCN(CC2CC2)C1 | 19 µM/kg | 260 nM | 68 µmol/kg | 8 nM | 120 nM |  |
| C=CCN1CCC[C@](C(=O)OCC)(c2cccc(O)c2)C1 | >192 µM/kg | 715 nM | > 229 µmol/kg | 26 nM | 450 nM |  |
| CCOC(=O)[C@]1(c2cccc(O)c2)CCCN(CC2CC2)[C@H]1C | 75 µM/kg | 625 nM | > 452 µmol/kg | 154 nM | 830 nM |  |
| CCOC(=O)C1(c2ccccc2)CCN(C)CC1 [MEPERIDINE] |  |  | 25 µmol/kg |  |  | inactive |

— ChEMBL document CHEMBL1123989, “Effects of addition of a 2-methyl group to ethyl nipecotates (beta-meperidines) on receptor affinities and opiate agonist/antagonist activities” (J Med Chem, 1988)
